Test results as given in ChEMBL document CHEMBL2010802, “Melodinines M-U, cytotoxic alkaloids from Melodinus suaveolens” (J Nat Prod, 2012).
pIC50: −log10 of the molar value.

What was measured:
Type in all cases: functional, cell-based
SW480 = test: Cytotoxicity against human SW480 cells after 48 hrs by MTT assay; details: SW480, 48 h
Method in brief: (§1)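 Cells grown in RPMI-1640 or DMEM with 10% FBS, 5% CO2, 37 °C, at 1 × 10^5 cells/mL. Adherent lines (A-549, MCF-7, SMMC-7721, SW480) were left to attach 12 h before dosing; suspension HL-60 was seeded just before dosing. Exposed 48 h to 0.064, 0.32, 1.6, 8 and 40 μM in triplicate, with cisplatin as positive control. MTT viability read-out; IC50 by Reed and Muench method.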

HL-60 = test: Cytotoxicity against human HL60 cells after 48 hrs by MTT assay; details: HL-60, 48 h; method in brief: as §1
MCF7 = test: Cytotoxicity against human MCF7 cells after 48 hrs by MTT assay; details: MCF7, 48 h; method in brief: as §1
SMMC-7721 = test: Cytotoxicity against human SMMC7721 cells after 48 hrs by MTT assay; details: SMMC-7721, 48 h; method in brief: as §1
A549 = test: Cytotoxicity against human A549 cells after 48 hrs by MTT assay; details: A549, 48 h; method in brief: as §1

Row | Compound | pIC50 (SW480) | pIC50 (HL-60) | pIC50 (MCF7) | pIC50 (SMMC-7721) | pIC50 (A549)
1 | CC[C@]12C=CCN3CC[C@]4(C(=C(C(=O)OC)C1)Nc1ccc(O)cc14)[C@@H]32 [MELODININE P] | < 4.40 | 4.55 | < 4.40 | < 4.40 | < 4.40
2 | COC(=O)C1=C2Nc3ccccc3[C@@]23CCN2CC=C[C@@]([C@@H](C)OC(C)=O)(C1)[C@H]23 | 4.82 | 5.24 | 4.85 | 5.22 | 4.81
3 | CC[C@]12C=CCN3CC[C@]4(C(=C(C(=O)OC)C1)Nc1cc(OC)ccc14)[C@@H]32 | 5.62 | 6.30 | 6.70 | 5.96 | 6.00
4 | CC[C@]12C=C[C@@H](CC(C)=O)N3CC[C@]4(C(=C(C(=O)OC)C1)Nc1ccccc14)[C@@H]32 | 6.30 | 6.70 | 6.40 | 6.52 | 6.22
5 | CC[C@@]12CC(C(=O)OC)=C3Nc4ccccc4[C@@]34CCN([C@H](CC(C)=O)[C@@H]3O[C@@H]31)[C@@H]24 [MELODININE S] | 4.87 | 5.32 | 5.15 | 4.95 | 4.82
6 | CC[C@]12C=CCN3CC[C@]4(C(=C(C(=O)OC)C1)Nc1cc(O)c(C)cc14)[C@@H]32 [MELODININE N] | 4.82 | 5.46 | 4.82 | 4.81 | 4.73
7 | CC[C@@]12CC(C(=O)OC)=C3Nc4ccccc4[C@@]34CCN(C[C@@H]3O[C@@H]31)[C@@H]24 [LOCHNERICINE] | < 4.40 | 4.81 | < 4.40 | 4.61 | < 4.40
8 | COC(=O)C1=C2Nc3cc(OC)ccc3[C@@]23CCN2CC=C[C@@]([C@@H](C)O)(C1)[C@H]23 | 4.88 | 5.20 | 4.67 | 4.80 | 4.71
9 | CC[C@]12C=CCN3CC[C@]4(C(=C(C(=O)OC)C1)Nc1cc(O)ccc14)[C@@H]32 | < 4.40 | 5.22 | < 4.40 | 4.81 | 4.75
10 | COC(=O)C1=C2Nc3ccccc3[C@@]23CCN2[C@H](CC(C)=O)C=C[C@@]([C@@H](C)O)(C1)[C@H]23 [MELODININE R] | 5.80 | 6.15 | 5.74 | 5.48 | 5.41
11 | CC[C@]12C=CCN3CC[C@]4(C(=C(C(=O)OC)C1)Nc1ccccc14)[C@@H]32 [TABERSONINE] | 4.92 | 5.35 | 5.00 | 5.25 | 4.83
12 | CC[C@]12C=CCN3CC[C@]4(C(=C(C(=O)OC)C1)Nc1cc(O)c(COC)cc14)[C@@H]32 [MELODININE O] | 4.83 | 5.00 | 4.80 | 4.82 | 4.74
